# Assay results taken from ChEMBL document CHEMBL3244363, “Studies on biologically active halogenated compounds. 1. Synthesis and central nervous system depressant activity of 2-(fluoromethyl)-3-aryl-4(3H)-quinazolinone derivatives” (J Med Chem, 1979).
# Calls of active or inactive are those of the source. No cut-off for these calls is given here.
# Experiments:
# [1] = Acute toxicity in ip dosed ddk mouse assessed as lethality after 72 hrs; type: organism-based; settings: in vivo
# [2] = system: Mus musculus; test: Induction of CNS depressant activity in ip dosed ddk mouse assessed as protection against pentylenetetrazole-induced tonic extensive convulsions administered 30 mins prior to pentylenetetrazole challenge; type: functional; settings: Central nervous system
# Outline: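 In groups of six mice, compound was injected ip as a suspension in CMC solution. Pentylenetetrazole 125 mg/kg was given sc 30 min later. ED50 was estimated from the number of mice protected against death from tonic extensive convulsions within 1 h of the convulsant.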
# [3] = system: Mus musculus; test: Induction of CNS depressant activity in ip dosed ddk mouse assessed as excitation incidence during loss of righting reflex activity over 20 secs; type: functional, organism-based; settings: Central nervous system
# [4] = system: Mus musculus; test: Induction of CNS depressant activity in ip dosed ddk mouse assessed as loss of righting reflex activity over 20 secs; type: functional; settings: Central nervous system
# Outline: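 Groups of six mice received compound ip as a suspension in CMC solution. Each mouse was laid on its back at 15, 30, 60, 90 and 120 min. The reflex was scored as lost if the animal stayed supine over 20 s. ED50 was estimated from the number of mice losing the reflex.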
# [5] = system: Mus musculus; test: Induction of CNS depressant activity in ip dosed ddk mouse assessed as protection against maximal electroshock-induced tonic hind limb extensor seizures administered 30 mins prior to electroshock challenge; type: functional; settings: Central nervous system
# Outline: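 Six mice per group were dosed ip with compound suspended in CMC solution. After 30 min, a 25 mA alternating current was delivered through corneal electrodes for 0.15 s. ED50 was estimated from the number of mice protected against the tonic hind limb extensor component.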
# [6] = system: Mus musculus; test: Induction of CNS depressant activity in ip dosed ddk mouse after 30 mins by rotating rod test; type: functional; settings: Central nervous system, 0.5 h
# Outline: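 Compound was given ip to groups of six mice as a suspension in CMC solution. At 30 min each mouse was set on a rotating rod (3.5 cm diameter, 14 rpm) for 1 min. ED50 was estimated from the number of mice falling off the rod twice during the test.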
Compound,MTD at 72 h [1],ED50 [2],Activity [3],ED50 [4],ED50 [5],ED50 [6],LD50 at 72 h [1]
O=c1c2ccccc2nc(CF)n1-c1ccc(Cl)cc1Cl,100 mg/kg,16.3 mg/kg,Active,18.7 mg/kg,8.1 mg/kg,–,–
CC(=O)Nc1ccc2nc(CF)n(-c3ccccc3C)c(=O)c2c1,≥ 300 mg/kg,75.2 mg/kg,–,> 150 mg/kg,> 150 mg/kg,> 150 mg/kg,–
Cc1ccccc1-n1c(C)nc2ccc(N)cc2c1=O,–,8.1 mg/kg,–,28.1 mg/kg,25.4 mg/kg,27.9 mg/kg,–
Cc1ccccc1-n1c(CF)nc2ccc([N+](=O)[O-])cc2c1=O,≥ 300 mg/kg,> 150 mg/kg,–,> 150 mg/kg,> 150 mg/kg,> 150 mg/kg,–
Cc1c(Cl)cccc1-n1c(CF)nc2ccccc2c1=O,–,16.1 mg/kg,–,18.4 mg/kg,15 mg/kg,15 mg/kg,1560 mg/kg
Cc1ccccc1-n1c(CF)nc2ccc(N)cc2c1=O [AFLOQUALONE],–,5.4 mg/kg,–,35.1 mg/kg,13.3 mg/kg,15.6 mg/kg,315 mg/kg
Cc1ccccc1-n1c(C)nc2ccccc2c1=O [METHAQUALONE],–,36.7 mg/kg,–,31.6 mg/kg,35.2 mg/kg,33.7 mg/kg,542 mg/kg
Cc1ccccc1-n1c(CF)nc2ccccc2c1=O,–,26.6 mg/kg,–,19.9 mg/kg,25.2 mg/kg,35.1 mg/kg,710 mg/kg
Cc1cc(Cl)ccc1-n1c(CF)nc2cccc(Cl)c2c1=O,≥ 300 mg/kg,88.4 mg/kg,–,> 150 mg/kg,> 150 mg/kg,> 150 mg/kg,–
O=c1c2ccccc2nc(CF)n1-c1ccccc1,≥ 300 mg/kg,95.3 mg/kg,–,130 mg/kg,116 mg/kg,98 mg/kg,–
Cc1ccccc1-n1c(CF)nc2cccc(Cl)c2c1=O,≥ 300 mg/kg,34.9 mg/kg,–,95.7 mg/kg,40.3 mg/kg,37.6 mg/kg,–
Cc1cc(Cl)ccc1-n1c(CF)nc2ccccc2c1=O,–,16.3 mg/kg,Active,18.7 mg/kg,14.1 mg/kg,–,432 mg/kg
Cc1ccccc1-n1c(CF)nc2ccc(Cl)cc2c1=O,≥ 300 mg/kg,> 150 mg/kg,–,> 150 mg/kg,> 150 mg/kg,> 150 mg/kg,–
